From ChEMBL document CHEMBL1127652, “An enantiospecific synthesis of the human cytomegalovirus antiviral agent [(R)-3-((2-amino-1,6-dihydro-6-oxo-9H-purin-9-yl)methoxy)-4- hydroxybutyl]phosphonic acid” (J Med Chem, 1994)

What was measured:
[1] = In vitro toxicity against burst forming unit erythroid (BFU-E); details: human, burst forming unit erythroid (BFU-E) progenitor cells
MRC5 = experiment: In vitro antiviral activity against Human cytomegalovirus (HCMV)strain AD169 in MRC-5 lung fibroblasts using a DNA-hybridization assay; type: functional, cell-based
Outline: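 HCMV strain AD169 grown in MRC-5 human lung fibroblasts; viral DNA read out by DNA hybridization. Each drug concentration tested in triplicate. IC50 derived by probit linear regression, and reported values span 7 to 12 independent experiments with standard errors.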

[2] = In vitro toxicity against colony forming unit granulocyte macrophage (CFU-GM); type: cell-based; details: human
CCRF-CEM = experiment: The compound is evaluated for toxicity in CEM cells; type: cell-based; details: Homo sapiens
MOLT-4 = experiment: The compound is evaluated for toxicity in MOLT-4 cells; type: cell-based; details: Homo sapiens
IM-9 = experiment: The compound is evaluated for toxicity in IM-9 cells; type: cell-based; details: Homo sapiens

Compound | IC50 [1] [µM] | IC50 (MRC5) [µM] | IC50 [2] [µM] | IC50 (CCRF-CEM) [µM] | IC50 (MOLT-4) [µM] | IC50 (IM-9) [µM]
Nc1nc(O)c2ncn(COC(CO)CCP(=O)(O)O)c2n1 (stereo not drawn) | 200 | 5.6 | 280 |  |  | 
CCOP(=O)(O)CC[C@H](CO)OCn1cnc2c(O)nc(N)nc21 |  | 6.8 |  |  |  | 
Nc1nc2c(ncn2CO[C@@H](CO)CCP(=O)(O)O)c(=O)[nH]1 | 126 | 1.7 | 96 | > 100 | > 100 | > 100
Nc1nc2c(ncn2COC(CO)CO)c(=O)[nH]1 [GANCICLOVIR] | 29 | 1.7 | 19 |  |  | 
